Measured values: ChEMBL document CHEMBL1687849, “Lauroside B, a megastigmane glycoside from Laurus nobilis (bay laurel) leaves, induces apoptosis in human melanoma cell lines by inhibiting NF-κB activation” (J Nat Prod, 2011)
Active and inactive are the calls of the source. The rule behind the calls is not given here.

What was measured:
A-375 [1] = assay: Induction of apoptosis in human A375 cells assessed as necrotic apoptotic cells at 20 uM after 48 hrs by annexin V/propidium iodide based flow cytometry; type: functional
Outline: (§1)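 A375 cells attached overnight, then treated 48 h with test compound (30 μM) or curcumin (20 μM). Adherent and floating cells pooled, washed in PBS and resuspended at 10^6/mL in HEPES pH 7.4/NaCl/CaCl2 binding buffer. 10^5 cells stained 15 min at room temperature in the dark with FITC-annexin V and PI, then flow cytometry. Quadrants scored as early apoptotic, late apoptotic or necrotic. Three experiments.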

A-375 [2] = assay: Induction of apoptosis in human A375 cells assessed as early apoptotic cells at 20 uM after 48 hrs by annexin V/propidium iodide based flow cytometry; type: functional; outline: as §1
A-375 [3] = assay: Induction of apoptosis in human A375 cells assessed as late apoptotic cells at 20 uM after 48 hrs by annexin V/propidium iodide based flow cytometry; type: functional; outline: as §1
A-375 [4] = assay: Inhibition of NF-kappaB DNA binding activity in human A375 cells at 30 uM after 2 hrs by electrophoretic mobility shift assay; type: cell-based
Outline: (§2)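 A375 cells treated at 30 μM; whole-cell extracts taken at 0, 1, 2, 4, 8 and 24 h. Extract (12 μg protein in 0.1% Triton X-100 buffer) incubated 30 min with 32P-labelled κB probe. Complexes resolved on nondenaturing 4% polyacrylamide gel and quantified by phosphorimaging, normalized to the nonspecific protein-DNA complex in the same lane. Three experiments.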

WM-115 [5] = assay: Antiproliferative activity against human WM115 cells at 3 to 30 uM by MTT assay; type: functional, cell-based; settings: TDE = time-dependent effect
Outline: (§3)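 Cells grown in DMEM with 10% FBS, glutamine, HEPES and antibiotics at 37 °C, 5% CO2. Seeded at 1×10^4 cells/well and treated at 3, 10 or 30 μM for 24, 48 or 72 h. MTT (5 mg/mL stock) then added for 3 h at 37 °C. Crystals dissolved in 50% DMF/20% SDS pH 4.5; OD read at 620 nm. n = 3, mean ± SEM, ANOVA with Bonferroni.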

[6] = Decrease in NFkappaB-mediated c-FLIP gene expression in human A375 cells at 30 uM after 8 hrs by Western blot analysis; type: cell-based; settings: A-375
A-375 [7] = assay: Inhibition of NF-kappaB activation in human A375 cells assessed as IkappaB-alpha degradation at 30 uM by Western blot analysis; type: cell-based; settings: TDE = time-dependent effect
Outline: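 A375 cells treated at 30 μM for 1, 2, 4 and 8 h. Cytosolic extracts (40 μg protein) run on SDS-PAGE and transferred to nitrocellulose. Probed overnight at 4 °C for IκB-α, HRP secondary, ECL detection. Three separate experiments.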

A-375 [8] = assay: Inhibition of NF-kappaB DNA binding activity in human A375 cells at 30 uM after 8 hrs by electrophoretic mobility shift assay; type: cell-based; outline: as §2
A-375 [9] = assay: Antiproliferative activity against human A375 cells after 24 to 72 hrs by MTT assay; type: functional, cell-based; outline: as §3
SK-MEL-28 [10] = assay: Antiproliferative activity against human SK-MEL-28 cells at 3 to 30 uM by MTT assay; type: functional, cell-based; settings: TDE = time-dependent effect; outline: as §3
WM-115 [11] = assay: Antiproliferative activity against human WM115 cells after 24 to 72 hrs by MTT assay; type: functional, cell-based; outline: as §3
WM-115 [12] = assay: Antiproliferative activity against human WM115 cells at 30 uM after 72 hrs by MTT assay; type: functional; settings: WM-115, 72 h; outline: as §3
A-375 [13] = assay: Activation of caspase 3 in human A375 cells assessed as cleavage of substrate PARP at 30 uM by Western blot analysis; type: functional, cell-based
Outline: (§4)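 Whole-cell A375 lysates collected 0, 1, 2, 4 and 8 h after 30 μM treatment, made in Tris/HCl pH 7.4 buffer with 0.1% Triton X-100, EDTA, vanadate, PMSF and protease inhibitors. 20 μg protein per lane on SDS-PAGE and nitrocellulose. Probed overnight at 4 °C for pro-caspase-3 and PARP, with β-actin; HRP secondary, ECL detection. Three separate experiments.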

A-375 [14] = assay: Induction of apoptosis in human A375 cells assessed as early apoptotic cells at 30 uM after 48 hrs by annexin V/propidium iodide based flow cytometry; type: functional; outline: as §1
A-375 [15] = assay: Induction of apoptosis in human A375 cells assessed as necrotic apoptotic cells at 30 uM after 48 hrs by annexin V/propidium iodide based flow cytometry; type: functional; outline: as §1
SK-MEL-28 [16] = assay: Antiproliferative activity against human SK-MEL-28 cells after 24 to 72 hrs by MTT assay; type: functional, cell-based; outline: as §3
A-375 [17] = assay: Activation of caspase 3 in human A375 cells assessed as reduction in pro-caspase 3 at 30 uM by Western blot analysis; type: functional, cell-based; settings: TDE = time-dependent effect; outline: as §4
A-375 [18] = assay: Inhibition of NF-kappaB DNA binding activity in human A375 cells at 30 uM after 4 hrs by electrophoretic mobility shift assay; type: cell-based; outline: as §2
[19] = Decrease in NFkappaB-mediated XIAP gene expression in human A375 cells at 30 uM after 8 hrs by Western blot analysis; type: cell-based; settings: A-375
A-375 [20] = assay: Inhibition of NF-kappaB DNA binding activity in human A375 cells at 30 uM after 1 hr by electrophoretic mobility shift assay; type: cell-based; outline: as §2
[21] = Antiproliferative activity against human NHEM at 3 to 30 uM after 24 to 72 hrs by MTT assay
Outline: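 Normal human epidermal melanocytes grown in melanocyte growth medium 2. Seeded at 1×10^4 cells/well and treated at 3, 10 or 30 μM for 24, 48 or 72 h. MTT (5 mg/mL stock) then added for 3 h at 37 °C. Formazan dissolved in 50% DMF/20% SDS pH 4.5; absorbance at 620 nm.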

A-375 [22] = assay: Antiproliferative activity against human A375 cells at 3 to 30 uM by MTT assay; type: functional, cell-based; settings: TDE = time-dependent effect; outline: as §3
SK-MEL-28 [23] = assay: Antiproliferative activity against human SK-MEL-28 cells at 30 uM after 72 hrs by MTT assay; type: functional; settings: SK-MEL-28, 72 h; outline: as §3
A-375 [24] = assay: Antiproliferative activity against human A375 cells at 30 uM after 72 hrs by MTT assay; type: functional; settings: A-375, 72 h; outline: as §3
A-375 [25] = assay: Induction of apoptosis in human A375 cells assessed as late apoptotic cells at 30 uM after 48 hrs by annexin V/propidium iodide based flow cytometry; type: functional; outline: as §1
A-375 [26] = assay: Inhibition of NF-kappaB DNA binding activity in human A375 cells at 30 uM after 24 hrs by electrophoretic mobility shift assay; type: cell-based; outline: as §2

SMILES: COc1cc(/C=C/C(=O)CC(=O)/C=C/c2ccc(O)c(OC)c2)ccc1O [CURCUMIN]
- Activity (A-375 [1]): 10.3%
- Activity (A-375 [2]): 3.4%
- Activity (A-375 [3]): 80%

SMILES: C[C@H](/C=C/[C@@]1(O)[C@H](CO)CC(=O)CC1(C)C)O[C@@H]1O[C@H](CO)[C@@H](O)[C@H](O)[C@H]1O [LAUROSIDE B]
- inhibition (A-375 [4]): 20%
- inhibition (WM-115 [5]): tde
- Activity [6]: Active
- Activity (A-375 [7]): tde
- inhibition (A-375 [8]): 86%
- inhibition (A-375 [9]): Dose-dependent effect
- inhibition (SK-MEL-28 [10]): tde
- inhibition (WM-115 [11]): Dose-dependent effect
- inhibition at 30 µM (WM-115 [12]): 50%
- Activity (A-375 [13]): Active
- Activity (A-375 [14]): 0.6%
- Activity (A-375 [15]): 5.1%
- inhibition (SK-MEL-28 [16]): Dose-dependent effect
- Activity (A-375 [17]): tde
- inhibition (A-375 [18]): 60%
- Activity [19]: Active
- inhibition (A-375 [20]): 6%
- Activity [21]: Non-toxic
- inhibition (A-375 [22]): tde
- inhibition at 30 µM (SK-MEL-28 [23]): 33%
- inhibition at 30 µM (A-375 [24]): 65%
- Activity (A-375 [25]): 35%
- inhibition (A-375 [26]): 100%
